Test results as given in ChEMBL document CHEMBL3865799, “Synthesis of a series of novel dihydroartemisinin monomers and dimers containing chalcone as a linker and their anticancer activity” (Eur J Med Chem, 2016).
Active and inactive are the calls of the source. The rule behind the calls is not given here.

How the values were obtained:
[1] = Cytotoxicity against human HL60 cells assessed as cell growth inhibition at 50 uM after 48 hrs by MTT assay; type: functional; details: HL-60, 48 h, read-out: GI
Method in brief: (§1)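 HL-60 suspension cells, 1.5 × 10^4 per well, grown at 37 °C in 5% CO2 with 10% FCS. Treated 48 h with compound in DMSO (vehicle <0.2% v/v). MTT added 3 h before the end. Formazan dissolved in DMSO and read at 570 nm (reference 620 nm). % growth inhibition computed against untreated cells; IC50 taken from the concentration series.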

[2] = Cytotoxicity against human LS180 cells assessed as cell growth inhibition at 30 uM after 48 hrs by MTT assay; type: functional; details: LS180, 48 h, read-out: GI
Method in brief: (§2)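 Adherent lines at 70–75% confluence, grown at 37 °C in 5% CO2 with 10% FCS. Exposed 48 h to compound in DMSO (vehicle <0.2% v/v). MTT dye added 3 h before termination; formazan dissolved in DMSO, OD 570 nm with 620 nm reference. Growth inhibition expressed as % of untreated; IC50 taken from the dose series.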

[3] = Cytotoxicity against human HL60 cells assessed as cell growth inhibition after 48 hrs by MTT assay; type: functional, cell-based; details: HL-60, 48 h; method in brief: as §1
Vero [4] = assay: Selectivity index, ratio of IC50 for African green monkey Vero cells to IC50 for human HL60 cells; type: functional
Method in brief: (§3)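 Suspension cells were seeded at 1.5 × 10^4 per well and adherent lines at 70–75% confluence, then exposed to a range of concentrations. MTT was added 3 h before the end, formazan dissolved in DMSO, and OD read at 570 nm (reference 620 nm). Growth inhibition was taken relative to untreated cells. IC50 came from the MTT data; SI = IC50 in Vero cells / IC50 in the tumour line.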

Vero [5] = assay: Selectivity index, ratio of IC50 for African green monkey Vero cells to IC50 for human MIAPaCa2 cells; type: functional; method in brief: as §3
Vero [6] = assay: Selectivity index, ratio of IC50 for African green monkey Vero cells to IC50 for human PC3 cells; type: functional; method in brief: as §3
[7] = Cell cycle arrest in human HL60 cells assessed as accumulation at G2 phase at 0.2 uM after 24 hrs by propidium iodide-DNA fluorescence based FACS analysis (reference value: 1 %); type: functional; details: HL-60
Method in brief: (§4)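 HL-60 cells seeded at 0.5 × 10^6 cells/ml, exposed 24 h to compound (DMSO vehicle, <0.2% v/v). Pelleted at 400×g, PBS-washed, fixed in 70% ethanol at 4 °C overnight. RNase A treatment at 37 °C for 1.30 h, then propidium iodide staining for 20 min. Flow cytometry on 10,000 events, FL2-A vs FL2-W; subG0 (apoptotic) and phase populations gated.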

[8] = Cell cycle arrest in human HL60 cells assessed as accumulation at subG0 phase at 0.5 uM after 24 hrs by propidium iodide-DNA fluorescence based FACS analysis (reference value: 5 %); type: functional; details: HL-60; method in brief: as §4
[9] = Cell cycle arrest in human HL60 cells assessed as accumulation at G2 phase at 0.5 uM after 24 hrs by propidium iodide-DNA fluorescence based FACS analysis (reference value: 1 %); type: functional; details: HL-60; method in brief: as §4
[10] = Cell cycle arrest in human HL60 cells assessed as accumulation at G2 phase at 1 uM after 24 hrs by propidium iodide-DNA fluorescence based FACS analysis (reference value: 1 %); type: functional; details: HL-60; method in brief: as §4
[11] = Cell cycle arrest in human HL60 cells assessed as accumulation at G1 phase at 5 uM after 24 hrs by propidium iodide-DNA fluorescence based FACS analysis (reference value: 46 %); type: functional; details: HL-60; method in brief: as §4
HL-60 [12] = assay: Induction of apoptosis in human HL60 cells assessed as loss of mitochondrial membrane potential at 0.5 uM after 24 hrs by Rh123 dye-based FACS analysis (reference value: 5%); type: functional
[13] = Cell cycle arrest in human HL60 cells assessed as accumulation at subG0 phase at 5 uM after 24 hrs by propidium iodide-DNA fluorescence based FACS analysis (reference value: 5 %); details: HL-60
[14] = Cytotoxicity against human PC3 cells assessed as cell growth inhibition at 0.5 uM after 48 hrs by MTT assay; type: functional; details: PC-3, 48 h, read-out: GI; method in brief: as §2
[15] = Cytotoxicity against human MIAPaCa2 cells assessed as cell growth inhibition at 0.5 uM after 48 hrs by MTT assay; type: functional; details: MIA PaCa-2, 48 h, read-out: GI; method in brief: as §2
[16] = Cytotoxicity against human MIAPaCa2 cells assessed as cell growth inhibition at 1 uM after 48 hrs by MTT assay; type: functional; details: MIA PaCa-2, 48 h, read-out: GI; method in brief: as §2
[17] = Cytotoxicity against human MIAPaCa2 cells assessed as cell growth inhibition at 10 uM after 48 hrs by MTT assay; type: functional; details: MIA PaCa-2, 48 h, read-out: GI; method in brief: as §2
[18] = Cytotoxicity against human PC3 cells assessed as cell growth inhibition at 10 uM after 48 hrs by MTT assay; type: functional; details: PC-3, 48 h, read-out: GI; method in brief: as §2
[19] = Cytotoxicity against human HepG2 cells assessed as cell growth inhibition at 0.5 uM after 48 hrs by MTT assay; type: functional; details: HepG2, 48 h, read-out: GI; method in brief: as §2
[20] = Cytotoxicity against human HepG2 cells assessed as cell growth inhibition at 1 uM after 48 hrs by MTT assay; type: functional; details: HepG2, 48 h, read-out: GI; method in brief: as §2
[21] = Cytotoxicity against human HepG2 cells assessed as cell growth inhibition at 10 uM after 48 hrs by MTT assay; type: functional; details: HepG2, 48 h, read-out: GI; method in brief: as §2
[22] = Cytotoxicity against human LS180 cells assessed as cell growth inhibition at 0.5 uM after 48 hrs by MTT assay; type: functional; details: LS180, 48 h, read-out: GI; method in brief: as §2
[23] = Cytotoxicity against human LS180 cells assessed as cell growth inhibition at 10 uM after 48 hrs by MTT assay; type: functional; details: LS180, 48 h, read-out: GI; method in brief: as §2
HL-60 [24] = assay: Induction of apoptosis in human HL60 cells assessed as condensation of nuclei after 24 hrs by hoechst 33258 staining-based microscopic analysis; type: functional, cell-based
Method in brief: (§5)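 HL-60 cells at 0.5 × 10^6/ml were treated for 24 h with […] compound in DMSO vehicle (<0.2%). Cells were fixed in cold acetic acid:methanol (1:3) for 1 h on ice, spread on slides and air-dried overnight. Slides were stained with Hoechst 33258 for 30 min, mounted in glycerol:PBS and viewed by fluorescence microscopy at 20×. Morphology was checked by phase contrast. One of three experiments shown.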

HL-60 [25] = assay: Induction of apoptosis in human HL60 cells assessed as induction of apoptotic bodies at 0.5 uM after 24 hrs by hoechst 33258 staining-based microscopic analysis; type: functional, cell-based; method in brief: as §5
HL-60 [26] = assay: Induction of apoptosis in human HL60 cells assessed as cell shrinkage after 24 hrs phase contrast microscopic analysis; type: functional, cell-based
Method in brief: (§6)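 HL-60 cells at 0.5 × 10^6 cells/ml treated 24 h with compound at 0.2, 0.5, 1 or 5 (DMSO vehicle). Treated and control cells photographed under a phase contrast microscope at 20× and scored for morphology.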

HL-60 [27] = assay: Induction of apoptosis in human HL60 cells assessed as blebs formation after 24 hrs phase contrast microscopic analysis; type: functional, cell-based; method in brief: as §6
[28] = Cell cycle arrest in human HL60 cells assessed as accumulation at subG0 phase after 24 hrs by propidium iodide-DNA fluorescence based FACS analysis; type: functional; details: HL-60; method in brief: as §4
[29] = Lipophilicity, log P of the compound; type: physicochemical; details: octanol/water
[30] = Aqueous solubility of the compound at pH 7; type: physicochemical
[31] = Lipophilicity, log P of the compound at pH 7; type: physicochemical; details: buffer

Which results are given for C[C@H]1[C@@H](O)O[C@@H]2O[C@@]3(C)CC[C@H]4[C@H](C)CC[C@@H]1[C@@]24OO3 [ARTENIMOL]?
inhibition of growth at 50 µM [1]: 93%; inhibition of growth at 30 µM [2]: 32%; IC50 [3]: 2000 nM; Ratio IC50 (Vero [4]): 63; Ratio IC50 (Vero [5]): 12; Ratio IC50 (Vero [6]): 25; Activity [7]: 2%; Activity [8]: 8%; Activity [9]: 5%; Activity [10]: 4%; Activity [11]: 75%; Activity (HL-60 [12]): 20%; Activity [13]: 27%

Which inhibition of growth at 0.5 µM [14] does the source give for C[C@H]1[C@@H](OCCOc2cccc(C(=O)/C=C/c3ccc(O)cc3)c2)O[C@@H]2O[C@@]3(C)CC[C@H]4[C@H](C)CC[C@@H]1[C@@]24OO3 here?
The inhibition of growth at 0.5 µM was 15.2%.

What about the inhibition of growth at 50 µM [1] of the same compound?
The inhibition of growth at 50 µM was 94.8%.

What about the inhibition of growth at 30 µM [2] of the same compound?
The inhibition of growth at 30 µM was 25.2%.

And the IC50 [3]?
Its IC50 is 400 nM.

And the “Ratio IC50” value (Vero [4])?
The value was 180.

And the inhibition of growth at 0.5 µM [15]?
Its inhibition of growth at 0.5 µM is 12.7%.

What about the inhibition of growth at 1 µM [16] of the same compound?
The inhibition of growth at 1 µM was 13%.

And the inhibition of growth at 10 µM [17]?
The inhibition of growth at 10 µM was 15.1%.

And the “Ratio IC50” value (Vero [5])?
The value was 32.

What about the inhibition of growth at 10 µM [18] of the same compound?
Its inhibition of growth at 10 µM is 29.6%.

What about the “Ratio IC50” value (Vero [6]) of the same compound?
The value was 80.

And the inhibition of growth at 0.5 µM [19]?
Its inhibition of growth at 0.5 µM is 25.2%.

And the inhibition of growth at 1 µM [20]?
The inhibition of growth at 1 µM was 29.6%.

What about the inhibition of growth at 10 µM [21] of the same compound?
The inhibition of growth at 10 µM was 37.7%.

And the inhibition of growth at 0.5 µM [22]?
Its inhibition of growth at 0.5 µM is 21.7%.

What about the inhibition of growth at 10 µM [23] of the same compound?
The inhibition of growth at 10 µM was 27.2%.

And the Activity [7]?
The Activity was 6%.

And the Activity [8]?
Its Activity is 9%.

And the Activity [9]?
The Activity was 8%.

What about the Activity [10] of the same compound?
Its Activity is 19%.

What about the Activity [11] of the same compound?
Its Activity is 64%.

And the Activity (HL-60 [12])?
Its Activity is 34%.

And the Activity (HL-60 [24])?
Its Activity is “Dose-dependent effect”.

What about the Activity (HL-60 [25]) of the same compound?
The Activity was “Active”.

What about the Activity (HL-60 [26]) of the same compound?
The Activity was “Dose-dependent effect”.

And the Activity (HL-60 [27])?
Its Activity is “Dose-dependent effect”.

What about the Activity [28] of the same compound?
The Activity was “Dose-dependent effect”.

What about the logP [29] of the same compound?
The logP was 6.33.

And the solubility [30]?
The solubility was > 100 µg/mL.

And the logP [31]?
The logP was -5.96.

Which results are given for C[C@H]1[C@@H](OCCOc2ccc(/C=C/C(=O)c3ccc(O)cc3)cc2)O[C@@H]2O[C@@]3(C)CC[C@H]4[C@H](C)CC[C@@H]1[C@@]24OO3?
inhibition of growth at 0.5 µM [14]: 19.3%; inhibition of growth at 50 µM [1]: 93.6%; inhibition of growth at 30 µM [2]: 55.2%; IC50 [3]: 300 nM; Ratio IC50 (Vero [4]): 240; inhibition of growth at 0.5 µM [15]: 6.2%; inhibition of growth at 1 µM [16]: 9.1%; inhibition of growth at 10 µM [17]: 16.8%; Ratio IC50 (Vero [5]): 88; inhibition of growth at 10 µM [18]: 41.5%; Ratio IC50 (Vero [6]): 82; inhibition of growth at 0.5 µM [19]: 20.2%; inhibition of growth at 1 µM [20]: 23.8%; inhibition of growth at 10 µM [21]: 60.4%; inhibition of growth at 0.5 µM [22]: 32.2%; inhibition of growth at 10 µM [23]: 36.6%; Activity [7]: 5%; Activity [8]: 28%; Activity [9]: 9%; Activity [10]: 16%; Activity [11]: 55%; Activity (HL-60 [12]): 27%; Activity (HL-60 [24]): Dose-dependent effect; Activity (HL-60 [25]): Active; Activity (HL-60 [26]): Dose-dependent effect; Activity (HL-60 [27]): Dose-dependent effect; Activity [28]: Dose-dependent effect; logP [29]: 6.33; solubility [30]: > 100 µg/mL; logP [31]: -5.96; Activity [13]: 95%
